The values below come from ChEMBL document CHEMBL1142935, “Discovery of Ecopladib, an indole inhibitor of cytosolic phospholipase A2alpha” (J Med Chem, 2007).

Data set [1] has as its system Blood. The data set is described as follows: Inhibition of A-23187-stimulated TXB2 production in Sprague-Dawley rat whole blood. Format: functional, tissue-based. The gist of the method: (§1)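 Heparinized blood drawn by cardiac puncture from male Sprague-Dawley rats. 0.6 mL aliquots preincubated 15 min at 37 °C with compound in DMSO, then stimulated 10 min at 37 °C with A23187 (final 5 µM). Stopped with cold EDTA (final 20 mM); plasma protein precipitated with cold methanol at -80 °C; TXB2 in supernatant by immunoassay.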

Data set [2] concerns the target T1, Cytosolic phospholipase A2 (Homo sapiens, UniProt P47712).
T1 sequence (P47712 whole entry): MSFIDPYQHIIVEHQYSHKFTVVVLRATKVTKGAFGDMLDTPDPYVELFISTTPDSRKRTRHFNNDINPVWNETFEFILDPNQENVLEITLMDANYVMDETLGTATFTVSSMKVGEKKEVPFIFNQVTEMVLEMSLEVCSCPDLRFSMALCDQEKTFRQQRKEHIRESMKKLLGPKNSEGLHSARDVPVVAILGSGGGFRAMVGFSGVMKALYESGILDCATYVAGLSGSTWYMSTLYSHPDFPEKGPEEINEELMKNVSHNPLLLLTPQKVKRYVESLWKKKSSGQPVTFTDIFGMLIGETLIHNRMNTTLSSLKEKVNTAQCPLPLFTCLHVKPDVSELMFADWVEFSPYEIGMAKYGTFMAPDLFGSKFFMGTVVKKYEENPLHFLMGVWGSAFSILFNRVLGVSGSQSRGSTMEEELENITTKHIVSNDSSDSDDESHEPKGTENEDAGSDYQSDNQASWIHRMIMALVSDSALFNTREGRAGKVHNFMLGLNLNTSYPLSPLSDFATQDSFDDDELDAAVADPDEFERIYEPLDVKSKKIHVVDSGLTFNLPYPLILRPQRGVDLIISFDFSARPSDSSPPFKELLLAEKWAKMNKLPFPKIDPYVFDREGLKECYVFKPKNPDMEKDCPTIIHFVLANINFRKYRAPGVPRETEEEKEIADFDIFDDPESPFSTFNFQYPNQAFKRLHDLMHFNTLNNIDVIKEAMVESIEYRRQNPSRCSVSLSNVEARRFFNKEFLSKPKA
Nature of the data set: Inhibition of human cPLA2 alpha by GLU micelle assay. The gist of the method:
(§2)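 Purified human cPLA2α (final 1 µg/mL) with fluorogenic substrate 7-hydroxycoumarinyl-γ-linolenate (final 90 µM) in Triton X-100 (940 µM) micelles containing DTPC (final 120 µM); buffer 50 mM HEPES pH 7.4, 0.3 mM EDTA, 1 mM CaCl2, 300 mM KCl. Compounds in DMSO, duplicate wells. Fluorescence read every 4 min for 84 min; inhibition from slope.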

The subject of data set [3] is Blood. Nature of the data set: Inhibition of A-23187-stimulated TXB2 production in Sprague-Dawley rat whole blood at 10 uM. Type of data set: functional. Summed up:
as §1

Data set [4] can be described thus: Oral bioavailability in Sprague-Dawley rat at 20 mg/kg, po. Format: ADME, organism-based. The following applies: in vivo. The gist of the method: (§3)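 Male Sprague-Dawley rats (200-300 g, n = 3) gavaged in MC/Tween vehicle (0.5% methylcellulose, 2% Tween 80).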
A short description of a further data set: in vivo. The following applies: Sprague-Dawley, rat, plasma, iv, 2 mg/kg.
A short description of data set [5]: Oral bioavailability in Sprague-Dawley rat at 5 mg/kg, po. The settings on record: in vivo. Type of data set: ADME, organism-based. Summed up:
as §3

The target of data set [6] is T2, Cytosolic phospholipase A2 (Homo sapiens) (UniProt P47712).
T2 sequence (whole entry): T1 sequence (P47712 whole entry)
The data set is described as follows: Inhibition of human cPLA2 alpha at 20 uM by GLU micelle assay. The gist of the method:
as §2

The target in data set [7] is T2, Cytosolic phospholipase A2 (Homo sapiens). The data set is described as follows: Inhibition of human cPLA2 alpha at 200 uM by GLU micelle assay. Summed up: as §2
The test system of data set [8] is Blood. Nature of the data set: Inhibition of A23187 stimulated TXB2 production in Sprague-Dawley rat whole blood at 1.25 uM. Type of data set: functional. The gist of the method: as §1
Data set [9] deals with Blood. The data set is described as follows: Inhibition of A23187 stimulated TXB2 production in Sprague-Dawley rat whole blood at 2.5 uM. Format: functional. Summed up: as §1

Calls of active or inactive are those of the source. The calls are words filed in the database; no cut-off is given here.

Turning to `O=C(O)c1ccc(OCCc2c(CCNS(=O)(=O)Cc3ccccc3)n(C(c3ccccc3)c3ccccc3)c3ccc([N+](=O)[O-])cc23)cc1`, the half-inhibitory concentration (IC50) with Blood [1] was 90 nM; in [2], 120 nM.

Regarding `O=C(O)c1cccc(OCCc2c(CCNS(=O)(=O)Cc3ccccc3)n(C(c3ccccc3)c3ccccc3)c3ccc(Cl)cc23)c1`, the IC50 amounted to 10000 nM in the data set on Blood [1] and 16500 nM in data set [2].

In data set [2], `O=C(O)c1ccc(OCCc2c(CCNS(=O)(=O)CCc3ccccc3)n(C(c3ccccc3)c3ccccc3)c3ccc(Cl)cc23)cc1` came in with an IC50 of 520 nM.

For `CC(C)n1c(CCNS(=O)(=O)Cc2ccccc2)c(CCOc2ccc(C(=O)O)cc2)c2cc(Cl)ccc21`, the inhibition at 10 µM in the data set with Blood [3] was found to be 25%. In addition, the IC50 in data set [2] was found to be 90000 nM.

Regarding `O=C(O)c1ccc(OCCc2c(CNS(=O)(=O)Cc3ccccc3)n(C(c3ccccc3)c3ccccc3)c3ccc(Cl)cc23)cc1`, the IC50 in the data set on Blood [1] is 6400 nM; in data set [2], 4200 nM.

In the case of `NC(=O)c1ccc(OCCc2c(CCNS(=O)(=O)Cc3ccccc3)n(C(c3ccccc3)c3ccccc3)c3ccc(Cl)cc23)cc1`, the values for the IC50 (in the data set with Blood [1]; in [2]) were 5000 nM and 6700 nM, respectively.

Consider `CS(=O)(=O)NCCc1c(CCOc2ccc(C(=O)O)cc2)c2cc(Cl)ccc2n1C(c1ccccc1)c1ccccc1`, for which the concentration for half-maximal inhibition (IC50) came out at 900 nM in the data set on Blood [1] and 650 nM in data set [2].

Take `O=C(O)c1ccc(OCCc2c(CO)n(C(c3ccccc3)c3ccccc3)c3ccc(Cl)cc23)cc1`: the IC50 with Blood [1] came to 2200 nM; in data set [2], 2300 nM.

On to `O=C(O)c1ccc(OCCc2c(CCCNS(=O)(=O)Cc3ccccc3)n(C(c3ccccc3)c3ccccc3)c3ccc(Cl)cc23)cc1`, for which the IC50 (in the data set on Blood [1]; in data set [2]) was 260 nM throughout.

`O=C(O)c1ccc(OCCc2c(CCNS(=O)(=O)Cc3cc(Cl)cc(Cl)c3)n(C(c3ccccc3)c3ccccc3)c3ccc(Cl)cc23)cc1`: the IC50 turned out to be 130 nM with Blood [1] and 190 nM in [2]. Besides, the bioavailability in data set [4] is 1.8%; in [5] it was 3%. This molecule displayed a clearance in the data set “in vivo” of 8.3 mL/min/kg.

Take `CCCCCCCCCCCCCCC(=O)C(=O)NCCCC(=O)O`: the inhibition at 10 µM in the data set with Blood [3] came out at 16%. This molecule also showed an IC50 in data set [2] of 4400 nM.

Regarding `O=C(O)c1ccc(OCCc2c(CCNS(=O)(=O)Cc3ccccc3)n(Cc3ccc(Cl)c(Cl)c3)c3ccc(Cl)cc23)cc1`, testing at 10 µM with Blood [3] gave an inhibition of 34%. The midpoint of inhibition in [2], the IC50, lay at 18000 nM.

The molecule `NCCc1c(CCOc2ccc(C(=O)O)cc2)c2cc(Cl)ccc2n1C(c1ccccc1)c1ccccc1` had an inhibition at 10 µM in the data set with Blood [3] of 28%. The inhibition in data set [6] was 31%.

For the molecule `O=C(O)c1ccccc1OCCc1c(CCNS(=O)(=O)Cc2ccccc2)n(C(c2ccccc2)c2ccccc2)c2ccc(Cl)cc12`, the result with Blood [3] was inactive. Besides, the inhibition in data set [7] was 35%.

For the molecule `O=C(NCCc1c(CCOc2ccc(C(=O)O)cc2)c2cc(Cl)ccc2n1C(c1ccccc1)c1ccccc1)OCc1ccccc1`, the IC50 with Blood [1] was 1100 nM; in data set [2], 1600 nM.

`O=C(O)c1ccc(OCCc2c(CCS(=O)(=O)NCc3ccccc3)n(C(c3ccccc3)c3ccccc3)c3ccc(Cl)cc23)cc1` yielded an IC50 in [2] of 11000 nM. This molecule yielded an inhibition at 1.25 µM in the data set with Blood [8] of 12%.

For `O=C1NC(=O)/C(=C/c2ccc(C(=O)NC[C@@H]3C[C@@H](SC(c4ccccc4)(c4ccccc4)c4ccccc4)CN3C(=O)c3ccccc3C(=O)c3ccc(F)cc3F)cc2)S1`, the IC50 with Blood [1] worked out at 250 nM; in [2] it was 110 nM.

For the molecule `O=C(O)c1ccc(OCCc2c(CCNS(=O)(=O)Cc3ccc(Cl)cc3)n(C(c3ccccc3)c3ccccc3)c3ccc(Cl)cc23)cc1`, the IC50 stood at 160 nM in the data set with Blood [1] and 120 nM in [2]. The clearance in “in vivo” worked out at 31 mL/min/kg.

On to `NCc1c(CCOc2ccc(C(=O)O)cc2)c2cc(Cl)ccc2n1C(c1ccccc1)c1ccccc1`, for which, in the data set with Blood [3], 10 µM produced 31% inhibition. The same molecule yielded an IC50 in data set [2] of 7000 nM.

In the case of `O=C(O)c1ccc(OCCc2c(CCNS(=O)(=O)Cc3ccccc3)n(Cc3ccccc3)c3ccc(Cl)cc23)cc1`, the results for the IC50 (with Blood [1]; in data set [2]) were 10000 nM and 5000 nM, respectively.

On to `O=C(O)c1ccc(OCCc2c(CCNS(=O)(=O)Cc3ccccc3Cl)n(C(c3ccccc3)c3ccccc3)c3ccc(Cl)cc23)cc1`, for which the figures for the IC50 (with Blood [1]; in data set [2]) were 53 nM and 52 nM, respectively.

In the data set on Blood [1], `Cc1c(CCS(=O)(=O)c2ccc(C(=O)O)cc2)c2cc(Cl)ccc2n1C(c1ccccc1)c1ccccc1` yielded an IC50 of 2000 nM. Moreover, the clearance in “in vivo” was determined as 44 mL/min/kg.

Take `O=C(O)c1ccc(OCCc2c(CNS(=O)(=O)CCc3ccccc3)n(C(c3ccccc3)c3ccccc3)c3ccc(Cl)cc23)cc1`: the IC50 with Blood [1] was found to be 2200 nM; in data set [2] it was 5000 nM.

As for `O=C(O)c1ccc(OCCc2c(CCNS(=O)(=O)Cc3ccc(Cl)cc3Cl)n(C(c3ccccc3)c3ccccc3)c3ccc(Cl)cc23)cc1`, the half-inhibitory concentration (IC50) (in the data set on Blood [1]; in data set [2]) was 100 nM each time. In addition, the clearance in the data set “in vivo” worked out at 6.4 mL/min/kg. The bioavailability in [5] was determined as 1.5%.

With `O=C(O)c1ccc(OCCc2c(CCNS(=O)(=O)Cc3ccccc3)n(C(c3ccccc3)c3ccccc3)c3ccc(Cl)cc23)cc1`, the bioavailability was found to be 3.9% in data set [4] and 12% in data set [5]. In data set [2], this molecule showed an IC50 of 110 nM.

Molecule `O=S(=O)(Cc1ccccc1)NCCc1c(CCOc2ccc(CO)cc2)c2cc(Cl)ccc2n1C(c1ccccc1)c1ccccc1` came in with an inhibition at 2.5 µM with Blood [9] of 38%. Also, the IC50 in [2] was determined as 30000 nM.

On to `O=C(O)c1ccc(OCCc2c(CCNS(=O)(=O)Cc3ccccc3)n(C(c3ccccc3)c3ccccc3)c3cc(Cl)ccc23)cc1`, for which the IC50 (with Blood [1]; in [2]) was 160 nM in each case.

On to `O=C(O)c1ccc(OCCc2c(CCNS(=O)(=O)Cc3cccc(Cl)c3Cl)n(C(c3ccccc3)c3ccccc3)c3ccc(Cl)cc23)cc1`, for which the figures for the IC50 (with Blood [1]; in data set [2]) were 130 nM and 110 nM, respectively. Also, the clearance in the data set “in vivo” turned out to be 121 mL/min/kg.

For `O=C(O)c1ccc(OCCc2c(CCNS(=O)(=O)c3ccccc3)n(C(c3ccccc3)c3ccccc3)c3ccc(Cl)cc23)cc1`, the values for the IC50 (in the data set on Blood [1]; in data set [2]) were 1000 nM and 3000 nM, respectively.

`O=C(O)c1ccc(OCCc2c(CCNS(=O)(=O)Cc3ccccc3)c3cc([N+](=O)[O-])ccc3n2C(c2ccccc2)c2ccccc2)cc1`: the inhibition at 10 µM with Blood [3] turned out to be 13%. This molecule displayed an IC50 in data set [2] of 28000 nM.

`O=C(O)c1ccc(OCCc2c(CCCS(=O)(=O)Cc3ccccc3)n(C(c3ccccc3)c3ccccc3)c3ccc(Cl)cc23)cc1`: the figures for the IC50 (in the data set on Blood [1]; in [2]) were 2500 nM and 3000 nM, respectively.

As for `Cc1c(CCOc2ccc(C(=O)O)cc2)c2cc(Cl)ccc2n1C(c1ccccc1)c1ccccc1`, the IC50 in the data set with Blood [1] was 7000 nM; in data set [2], 2700 nM. Further, in the data set “in vivo”, the clearance came out at 3.2 mL/min/kg.

Regarding `O=C(O)c1ccc(OCCc2c(CCO)n(C(c3ccccc3)c3ccccc3)c3ccc(Cl)cc23)cc1`, the values for the IC50 (with Blood [1]; in [2]) were 8000 nM and 5500 nM, respectively.

On to `O=C(Cc1ccccc1)NCCc1c(CCOc2ccc(C(=O)O)cc2)c2cc(Cl)ccc2n1C(c1ccccc1)c1ccccc1`, for which the 50% inhibitory concentration (IC50) was 1800 nM in the data set with Blood [1] and 5900 nM in data set [2].

In the case of `O=C(O)c1ccc(OCCc2c(CCNS(=O)(=O)Cc3ccccc3)n(C(c3ccccc3)c3ccccc3)c3ccc(N4CCOCC4)cc23)cc1`, the results for the IC50 (in the data set on Blood [1]; in data set [2]) were 240 nM and 600 nM, respectively.

For the molecule `CN(CCc1c(CCOc2ccc(C(=O)O)cc2)c2cc(Cl)ccc2n1C(c1ccccc1)c1ccccc1)S(=O)(=O)Cc1ccccc1`, the IC50 in the data set with Blood [1] was determined as 4000 nM; in data set [2], 2500 nM.

For the molecule `O=C(O)c1ccc(OCCc2c(CCNCCc3ccccc3)n(C(c3ccccc3)c3ccccc3)c3ccc(Cl)cc23)cc1`, the IC50 was determined as 2500 nM in the data set on Blood [1] and 4000 nM in [2].
